Assay [1] concerns A2780. The experiment in a line: Cytotoxicity against human ovarian carcinoma A2780cisR cell line. In kind it is functional, cell-based. The procedure, abridged: (§1)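 Cells kept in log-phase DMEM with 10% fetal calf serum, penicillin/streptomycin and Glutamax. Seeded at 2000 cells/well and allowed 48 h adhesion at 37 °C, 5% CO2. Exposed 72 h to compound diluted from a DMSO stock into complete medium, final 0.01 to 0.0001 mg/mL, in quadruplicate. Vehicle control contained 1% DMSO. Proliferation read by MTT (1 h, DMSO solubilization, OD 590 nm).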

In assay [2] the test system is A2780. Kind of assay: Cytotoxicity against human ovarian carcinoma A2780 cell line. In kind it is functional, cell-based. A digest of the protocol:
as §1

By IC50 is commonly meant the concentration that inhibits the measured activity by half. High values mean a need for much substance, low ones inhibition by little substance.

In the case of CARBOPLATIN, the results for the IC50 in the assay with A2780 [1] and in the assay on A2780 [2] were 41.6 µM and 8.2 µM, respectively.
For CISPLATIN the same measures were 7.8 µM and 2.3 µM.
For alpha-[Ru(azpy)2(NO3)2] the same measures were 6.3 µM and 8.5 µM.
For alpha-[Ru(azpy)2(cbdca-O,O')] the same measures were 4.9 µM and 7.2 µM.
alpha-[Ru(azpy)2(mal)]: the values for the IC50 in the assay with A2780 [1] and in the assay with A2780 [2] were 6.2 µM and 7.9 µM, respectively.
For alpha-[Ru(azpy)2Cl2], the IC50 is 0.98 µM in the assay on A2780 [1] and 0.85 µM in the assay on A2780 [2].
For the substance beta-[Ru(azpy)2(NO3)2] CHCl3, the IC50 in the assay with A2780 [1] worked out at 12.1 µM; in the assay on A2780 [2], 9.7 µM.
For beta-[Ru(azpy)2Cl2] CHCl3 the same measures were 7.3 µM and 1.6 µM.

Values taken from ChEMBL document CHEMBL1136783, “New cytotoxic and water-soluble bis(2-phenylazopyridine)ruthenium(II) complexes” (J Med Chem, 2003).
